# GASC-1 inh – inhibitors of GASC-1 histone demethylase, primary screen, biochemical, fluorescence, DELFIA europium. Lysine-specific demethylase 4C (Homo sapiens), Q9H3R0. GST-JMJD2C(1-420) H3K9me3 demethylation. inhibition, % at 2.35 µM. 0.069% of 330,000 active. AID 2099, 2009;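 active = more than half of a compound's replicate wells show inhibition beyond 50%, single wells judged on their own value; inconclusive = some, but no more than half, of replicates pass 50% inhibition; inactive = no replicate passes 50% inhibition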;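 also: signal counts dimethyl H3K9 product captured on neutravidin plate; 0% = median of DMSO wells and 100% = 0.3 times that DMSO median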
# Target sequence (Q9H3R0 1-420 limits assumed): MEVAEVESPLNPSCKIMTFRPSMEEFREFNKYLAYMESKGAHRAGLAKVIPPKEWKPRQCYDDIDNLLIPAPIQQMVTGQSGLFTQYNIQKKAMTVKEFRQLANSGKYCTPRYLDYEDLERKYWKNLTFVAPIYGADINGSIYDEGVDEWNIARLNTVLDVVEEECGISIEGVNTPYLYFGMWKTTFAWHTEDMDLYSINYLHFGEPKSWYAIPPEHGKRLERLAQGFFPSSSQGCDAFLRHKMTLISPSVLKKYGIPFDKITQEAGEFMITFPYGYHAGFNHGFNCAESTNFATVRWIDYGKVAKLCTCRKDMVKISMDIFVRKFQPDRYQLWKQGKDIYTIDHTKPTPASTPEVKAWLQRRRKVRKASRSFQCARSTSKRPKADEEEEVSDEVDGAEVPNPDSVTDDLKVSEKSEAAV
# PRMT1 FP inh – PRMT1 methyltransferase inhibitors, primary screen, biochemical, fluorescence polarization | Protein arginine N-methyltransferase 1 (Homo sapiens), Q99873 | recombinant PRMT1, activity-based probe fluorescence polarization | inhibition, % at 2.79 µM | 1.3% of 370,000 active;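 active = inhibition above about 21% made by adding two undisclosed values, limit read from the data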
# SIAE primary – human SIAE inhibitors, primary screen, biochemical, fluorescence polarization, FP-Rh probe, 1536-well HTS. inhibition, % at 9.66 µM. 0.69% of 370,000 active. AID 1053197, 2014. SIAE FP-Rh probe binding. Sialate O-acetylesterase (Homo sapiens), Q9HAT2;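 active = inhibition above a cutoff: mean of compounds within the control limits plus 3 SD of those, cut at about 17% in these data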;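 also: 0% = plate median of compound wells and 100% = probe without SIAE protein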
# mABHD4 FP – ABHD4 inhibitors, primary screen, biochemical, fluorescence polarization, mouse; AID 720543, 2013; (Lyso)-N-acylphosphatidylethanolamine lipase (Mus musculus), Q8VD66; inhibition, % at 8.92 µM; purified mABHD4, FP-Rh probe fluorescence polarization; 0.54% of 370,000 active;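 active = inhibition exceeding the mean over every tested compound plus 3 SD, cut at about 30% in these data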;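 also: 0% = plate median of compound wells and 100% = S159A mutant with DMSO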
#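 Assay system: Wild-type mouse ABHD4 protein | Medium: HEPES pH 7.0 buffer, 150 mM NaCl, 0.01% Pluronic F-127 | Incubation: Enzyme–compound pre-incubation 45 min, then probe 60 min, both 25 °C | Technique: Fluorescence polarization with parallel and perpendicular emission, 525/598 nm | Evaluation: % inhibition of FP-Rh probe binding versus controls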
# HTRA1 inh – HTRA1 serine protease inhibitors, primary screen, biochemical, fluorescence polarization, HTS | Q92743 | recombinant HTRA1, FP-rhodamine activity-based probe | inhibition, % at 5.96 µM | 0.5% of 340,000 active | AID 504803, 2011; in the data active = inhibition above about 36%;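 also: 0% = enzyme with DMSO and 100% = wells lacking enzyme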
# PRMT1 inh conf – PRMT1 methyltransferase inhibitors, confirmation, biochemical, fluorescence polarization, triplicate | inhibition, % at 2.79 µM | 42% of 3,300 active | AID 687036, 2013 | recombinant His-PRMT1, activity-based probe fluorescence polarization | shares compounds with PRMT1 FP inh;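 active = mean inhibition across replicates above the hit cutoff derived for the earlier primary screen, cut at about 22% in these data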
# An asterisk follows results filed as active; ? = inconclusive; nt = no result shown. A selection: hits, their analogues and other compounds. The true share with any hit is near 2.4%.
SMILES,GASC-1 inh,PRMT1 FP inh,SIAE primary,mABHD4 FP,HTRA1 inh,PRMT1 inh conf
O=C1c2ccccc2[C@@H]2Cc3csc[n+]3[C@H]12,nt,85*,2,8,nt,83*
COCCNC(=O)C(=O)NNS(=O)(=O)c1ccc(Cl)cc1,-8,4,-3,6,-11,nt
COc1ccc(-c2nc(C)sc2CC(=O)O)cc1,5,1,-3,6,2,nt
FC(F)(F)c1cc(CNC2CCC23CCCCC3)ccc1Cl (stereo unspecified),nt,4,-2,5,nt,nt
CCOc1cc(-c2cc(-c3ccc(C)o3)nc(N)c2C#N)ccc1O,5,1,-9,-16,-20,nt
COc1ccc(Cc2c(-c3ccco3)nc3ccc(Br)cn23)c(C)c1,nt,31*,-4,14,nt,20
NC(=O)Cn1cc(/C=N\NS(=O)(=O)c2ccc(Cl)cc2)c2ccccc21,26,1,-4,-2,0,nt
CCOc1ccc(/C=C/C2=Cc3c(sc(NC(=O)CSc4n[nH]c(N)n4)c3C#N)C(C)(C)C2)cc1,-1,33*,-14,-27,-43,9
CCc1ccc(N2C=C(C(=O)OC)C(c3cccc4ccccc34)C(C#N)=C2N)cc1 (stereo unspecified),nt,16,5,15,nt,nt
CC(=O)c1cccc(N=c2scc(-c3ccc(S(=O)(=O)N4CCOCC4)cc3)n2CCO)c1,-14,69*,0,-5,-4,-1
Cc1cc(C(=O)COc2cccnc2[N+](=O)[O-])c(C)n1Cc1cccs1,-10,29*,6,28,-3,-1
COC(=O)c1c(N)sc(C(=O)NCCc2ccccc2)c1C,5,26*,3,1,3,30*
Cc1ccc(-c2ccc(C3C(C#N)=C(N)Oc4n[nH]c(C)c43)o2)cc1 (stereo unspecified),-18,8,13,12,4,nt
Cc1nn(CCc2nc(-c3ccco3)cs2)c2[nH]c(=O)cc(C(F)(F)F)c12,-8,34*,6,9,0,7
CCC(Oc1ccccc1)C(=O)Nc1nc2ccccc2[nH]1 (stereo unspecified),3,26*,-4,7,-5,21
COC(=O)/C(C#N)=C/c1c(N2CCN(c3ccccc3)CC2)nc2c(C)cccn2c1=O,37,26*,-8,-7,-10,-6
Cc1c(C2Nc3ccccc3NC3=C2C(=O)CC(C)(C)C3)cnn1C (stereo unspecified),32,27*,-3,10,6,0
CCOC(=O)C1CSC2(CCC(c3ccccc3)CC2)N1 (stereo unspecified),-1,48*,-1,-3,-3,28*
COC(=O)[C@]12C[C@H](CC(=O)NCc3ccc(OC)c(OC)c3)C(=O)N(Cc3ccco3)C1=C[C@H](C(C)C)O[C@@H]2C1CC1,nt,1,2,3,nt,nt
Cc1[nH][nH]c(=O)c1C(c1ccc(-c2ccc(C(=O)O)cc2)o1)c1c(C)[nH][nH]c1=O,nt,18,12,3,5,nt
CC(=O)Nc1ccc(S(=O)(=O)Nc2nc3ccccc3nc2Nc2cccc(O)c2)cc1,1,-4,3,18,5,nt
CC(=O)C1=C(C)Nc2cc(C(F)(F)F)ccc2S1,4,28*,-3,5,-7,13
C=CCN(CC#Cc1cccnc1)Cc1ccc(OC)cc1OC,nt,0,1,4,nt,nt
COCCSc1ccccc1C(=O)Nc1cc(C)on1,2,26*,-4,6,8,22*
Cc1cccc2sc(NC(=O)Cn3cccc3)nc12,5,33*,-1,-11,-8,19
SMILES,GASC-1 inh,PRMT1 FP inh,SIAE primary,mABHD4 FP,HTRA1 inh,PRMT1 inh conf
Cc1cccc(NC(=O)c2sc3nc4c(c(-c5cccs5)c3c2N)CN(C)CC4)c1,-1,14,4,12,32,nt
CN(C)[C@@H]1CCN(c2cccc3c2S(=O)(=O)N2CC[C@H](C2)O3)C1,nt,-3,-5,-2,nt,nt
c1ccc(COc2cccc(CNCc3cccnc3)c2)cc1,-5,-1,2,2,-11,nt
COc1cccc(/C=C2\SC(=O)N(CCC(=O)N3CCC(C(=O)O)CC3)C2=O)c1,2,30*,12,1,6,2
NS(=O)(=O)c1ccc(NC(=O)CSc2nc3ccccc3c(=O)n2-c2ccc(Br)cc2)cc1,nt,3,-22,-34,nt,nt
CC1CCN(C(=O)c2ccc(S(=O)(=O)N3CCOCC3)cc2)CC1,-31,7,1,6,4,nt
CCOc1ccccc1N1CSC2=C(C#N)C(c3c(OC)ccc4ccccc34)CC(=O)N2C1 (stereo unspecified),8,49*,3,26,-1,70*
C/C=C\C=C/C(=O)Nc1cccc(C2=NOC3(C2)C[C@H](C(N)=O)N(C(=O)Cc2ccc([N+](=O)[O-])cc2)C3)c1 (stereo partly specified),-13,42*,-20,-5,-14,52*
O=C(CN1CCOCC1)OCCCC1CCCCC1,10,-1,4,-2,-1,nt
COc1cc(OC)cc(N2C(=O)CC(N3CCC(C(=O)N4CCCCC4)CC3)C2=O)c1 (stereo unspecified),-3,78*,-4,-16,-4,2
COc1ccc(CN2C[C@]3(C=C4CCCCC4n4c(=O)n(-c5ccccc5)c(=O)n43)N=C2NC(=O)c2ccccc2)c(OC)c1 (stereo partly specified),nt,0,5,-3,nt,nt
CC(=O)Oc1ccc2c(=O)c(-c3ccccc3)coc2c1,27,-1,-2,1,-3,nt
Cc1ccc(C(=O)Nc2ccc(C(=O)N/N=C/c3c[nH]c4ccccc34)cc2)cc1,5,-3,-21,0,-11,nt
COc1cc(Cl)c(C)cc1NC(=O)CSc1sc2c(O)cc(=O)[nH]c2c1C#N,6,36*,-7,-4,-3,12
CCC(=O)N(c1ccccc1)C1CCN(C(=O)C(Cc2ccccc2)NC(C)=O)CC1 (stereo unspecified),nt,2,3,0,nt,nt
CSCCC(=O)N1C(C)CCCC1C(=O)O (stereo unspecified),0,0,1,3,1,nt
Cc1ccc(N2CSC3=C(C#N)C(c4cccs4)CC(=O)N3C2)cc1 (stereo unspecified),-7,52*,-3,12,-2,34*

# Screening data from PubChem.
